Results from different studies.
Protocols differ between the studies behind these lines.
Observed: cell growth or viability

Cc1ccc(S(=O)(=O)n2cc(CN3CCN(c4ccc(C(=O)NO)cc4)CC3)c3ccccc32)cc1 — IC50 (LLC-PK1; 48 h): 8.82 µM
CC(C)N=c1cc2n(-c3ccc(Cl)cc3)c3ccccc3nc-2cc1Nc1ccc(Cl)cc1 — IC50 (Caco-2; MTT; 24 h): 23.3 µg/mL
C=CC(=O)N1CCC[C@@H](n2nc(-c3ccc(Oc4ccccc4)cc3)c3c(N)ncnc32)C1 — IC50 (SU-DHL-4; resazurin; 72 h): 0.454 µM
O=c1c2cc(Cl)ccc2nc(-c2ccccc2)n1N=Cc1ccc(Br)cc1O — IC50 (LLC-PK1; MTT; 72 h): 34.8 µM
COc1ccc(C=NNC(=O)c2cc(-c3ccccc3)n(-c3ccc(S(N)(=O)=O)cc3)n2)cc1OC — IC50 (HT-29; fluorescence; 48 h): 25.8 µM
O=c1c2cc(Cl)ccc2nc(-c2ccccc2)n1N=Cc1ccc([N+](=O)[O-])cc1 — IC50 (LLC-PK1; MTT; 72 h): 115 µM
CC(=NNC(=O)c1cc(-c2ccccc2)n(-c2ccc(S(N)(=O)=O)cc2)n1)c1ccc(C)cc1 — IC50 (HT-29; fluorescence; 48 h): 21.8 µM
COc1ccc(C=Nn2c(-c3ccccc3)nc3ccc(Cl)cc3c2=O)cc1OC — IC50 (LLC-PK1; MTT; 72 h): 462 µM
CC(=O)O[C@@H]1CC[C@@]2(C)[C@@H](CC[C@]3(C)[C@@H]2C(=O)C=C2[C@@H]4[C@@H](C)[C@H](C)CC[C@]4(C)CC[C@]23C)[C@@]1(C)C(=O)O — IC50 (Caco-2; MTT; 6 h): 1.61 µM
Cc1nn(-c2ccc(S(=O)(=O)N3CCN(C)CC3)cc2)c2nn3nnnc3nc12 — IC50 (HT-29; MTT): 0.08 µM
Cc1ccc(S(=O)(=O)n2cc(CNc3ccc(C(=O)NO)cc3)c3ccccc32)cc1 — IC50 (LLC-PK1; 48 h): 9.99 µM
O=c1c2cc(Cl)ccc2nc(-c2ccccc2)n1N=Cc1ccccc1 — IC50 (LLC-PK1; MTT; 72 h): 303 µM
CC(=NNC(=O)c1cc(-c2ccccc2)n(-c2ccc(S(N)(=O)=O)cc2)n1)c1ccc(Br)cc1 — IC50 (HT-29; fluorescence; 48 h): 37.2 µM
O=C(NO)c1ccc(NCc2cnc3ccccc3c2)cc1 — IC50 (LLC-PK1; 48 h): 9.38 µM
COc1cc(C=NNC(=O)c2cc(-c3ccccc3)n(-c3ccc(S(N)(=O)=O)cc3)n2)cc(OC)c1OC — IC50 (HT-29; fluorescence; 48 h): 26.3 µM
O=c1c2cc(Cl)ccc2nc(-c2ccccc2)n1N=Cc1ccco1 — IC50 (LLC-PK1; MTT; 72 h): 154 µM
NS(=O)(=O)c1ccc(-n2nc(C(=O)NN3C(=O)CCC3=O)cc2-c2ccccc2)cc1 — IC50 (HT-29; fluorescence; 48 h): 31.4 µM
COc1cccc2c1C(=O)c1c(O)c3c(c(O)c1C2=O)C[C@@](O)(C(=O)CO)C[C@@H]3O[C@H]1C[C@H](N)[C@H](O)[C@H](C)O1 — IC50 (SU-DHL-4; 96 h): 0.00506 µM
O=c1c2cc(Cl)ccc2nc(-c2ccccc2)n1N=Cc1ccccc1Cl — IC50 (LLC-PK1; MTT; 72 h): 351 µM
NS(=O)(=O)c1ccc(-n2nc(C(=O)NN3C(=O)c4ccccc4C3=O)cc2-c2ccccc2)cc1 — IC50 (HT-29; fluorescence; 48 h): 48.3 µM
